# Reference: ChEMBL document CHEMBL3627704, “Synthesis, quorum sensing inhibition and docking studies of 1,5-dihydropyrrol-2-ones” (Bioorg Med Chem, 2015)
# The source made the active and inactive calls. No cut-off for these calls is given here.
# System: Escherichia coli
# Assay: Inhibition of quorum sensing in Escherichia coli JB357 expressing green fluorescent protein assessed as reduction of OHHL-induced GFP expression after 2 hrs by fluorescence assay relative to OHHL
# Method in brief: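 E. coli JB357 carrying Vibrio fischeri luxR-PluxI-gfp(ASV) reporter; OHHL at final 10, 20, 50 or 100 nM in culture medium, triplicate wells, with dihydropyrrol-2-one at 0–10 mg/mL. Incubated 2 h at 37 °C; GFP fluorescence read relative to solvent control (100%). ID40 taken for each OHHL level and plotted against OHHL. AIC40 is the gradient of the fit forced through origin (inhibitor mol : OHHL mmol).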
SMILES,Ratio,inhibition
CCCCC1=CC(=C(Br)Br)N(Cc2ccccc2)C1=O,220,–
CCCCCC(Br)C1=CC(=C(Br)Br)N(c2ccccc2)C1=O (stereo unspecified),–,inactive
CCCCCC(O)C1=CC(=C(Br)Br)N(c2ccccc2)C1=O (stereo unspecified),–,inactive
CCCCC1=CC(=C(Br)Br)N(CCCC)C1=O,–,inactive
CCCCC1=C(Br)/C(=C/Br)N(CCCC)C1=O,279,–
CCCCC1=C(Br)/C(=C/Br)N(c2ccccc2)C1=O,–,inactive
CCCCCCCCN1C(=O)C=C(Br)C1=C(Br)Br,–,inactive
CCCCCCCCN1C(=O)C=C(Br)/C1=C/Br,20,–
CCCCCCCCCCCCN1C(=O)C=C(Br)C1=C(Br)Br,–,inactive
CCCCN1C(=O)C=C(Br)/C1=C/Br,19,–
CCCC(Br)C1=CC(=C(Br)Br)N(c2ccccc2)C1=O (stereo unspecified),1.95,–
O=C1C=C(Br)/C(=C/Br)N1c1ccccc1,–,inactive
CCCCC1=CC(=C(Br)Br)N(c2ccccc2)C1=O,97,–
CCCCCCC1=CC(=C(Br)Br)N(Cc2ccccc2)C1=O,140,–
O=C1C=C(Br)/C(=C/Br)N1Cc1ccccc1,26,–
CCCCCCC1=CC(=C(Br)Br)N(c2ccccc2)C1=O,248,–
CCCCN1C(=O)C=C(Br)C1=C(Br)Br,–,inactive
O=C1C=C(Br)C(=C(Br)Br)N1Cc1ccccc1,150,–

SMILES,Ratio,inhibition
CCCCC1=C(Br)/C(=C/Br)N(Cc2ccccc2)C1=O,–,inactive
CCCCC1=CC(=C(Br)Br)N(c2ccc(C)cc2)C1=O,–,inactive
CCCCCC(Br)C1=CC(=C(Br)Br)N(Cc2ccccc2)C1=O (stereo unspecified),–,inactive
CCCC(Br)C1=CC(=C(Br)Br)N(Cc2ccccc2)C1=O (stereo unspecified),–,inactive
CCCCCCC1=C(Br)/C(=C/Br)N(Cc2ccccc2)C1=O,–,inactive
CCCC(O)C1=CC(=C(Br)Br)N(c2ccccc2)C1=O (stereo unspecified),–,inactive
CC(C)CN1C(=O)C=C(Br)C1=C(Br)Br,65,–
CCCCCCN1C(=O)C=C(Br)/C1=C/Br,–,inactive
CCCCCCCCCCCCN1C(=O)C=C(Br)/C1=C/Br,–,inactive
CCCCCC(O)C1=CC(=C(Br)Br)N(Cc2ccccc2)C1=O (stereo unspecified),–,inactive
O=C1C=C(Br)C2(CBr)OCCCN3C(=O)C=C(Br)C3(CBr)OCCCN12 (stereo unspecified),112,–
CCCCCCC1=C(Br)/C(=C/Br)N(c2ccccc2)C1=O,–,inactive
CCCCCCC1=C(Br)/C(=C/Br)N(CCCC)C1=O,–,inactive
O=C1C=C(Br)C2(CBr)OCCN3C(=O)C=C(Br)C3(CBr)OCCN12 (stereo unspecified),78,–
CCCC(O)C1=CC(=C(Br)Br)N(Cc2ccccc2)C1=O (stereo unspecified),–,inactive
CCCCCCN1C(=O)C=C(Br)C1=C(Br)Br,–,inactive
CCCCCCC1=CC(=C(Br)Br)N(CCCC)C1=O,–,inactive
CC(C)CN1C(=O)C=C(Br)/C1=C/Br,–,inactive
